Laboratory results as given in ChEMBL document CHEMBL3244334, “Synthesis of pyridinium analogues of acetylcholine and their interactions with intestinal muscarinic receptors” (J Med Chem, 1979).
Active and inactive are the calls of the source. The calls are words filed in the database; no cut-off is given here.

Assays:
[1] = species on record: Cavia porcellus; assay: Agonist activity at muscarinic acetylcholine receptor in guinea pig ileum assessed as longitudinal muscle contraction measured every 20 mins in presence of 0.05 uM physostigmine; type: tissue-based
[2] = species on record: Cavia porcellus; assay: Agonist activity at muscarinic acetylcholine receptor in guinea pig ileum assessed as longitudinal muscle contraction measured every 20 mins in absence of 10 uM competitive nicotinic antagonist hexamethonium chloride; type: tissue-based
Method in brief: (§1)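 Isolated ileal muscle, cumulative agonist dose-response curves built every 20 min, read as contraction. pD2 derived; n = 15. Hexamethonium either left out of the bath or raised from 10 to 100 μM.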

[3] = species on record: Cavia porcellus; assay: Agonist activity at muscarinic acetylcholine receptor in guinea pig ileum assessed as longitudinal muscle contraction measured every 20 mins in presence of 10 uM competitive nicotinic antagonist hexamethonium chloride; type: tissue-based
Method in brief: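 Isolated ileal muscle in a bath with 10 μM hexamethonium chloride to block ganglionic stimulation. Cumulative concentration-response curves to the test agonist and to acetyl-β-methylcholine (reference agonist) were built alternately on one preparation every 20 min. pD₂ was derived from the curves, n = 15 per drug, means ± SD.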

[4] = species on record: Cavia porcellus; assay: Agonist activity at muscarinic acetylcholine receptor in guinea pig ileum assessed as longitudinal muscle contraction measured every 20 mins in presence of 100 uM competitive nicotinic antagonist hexamethonium chloride; type: tissue-based; method in brief: as §1
[5] = species on record: Cavia porcellus; assay: Agonist activity at muscarinic acetylcholine receptor in guinea pig ileum assessed as longitudinal muscle contraction at 10^-5 M in presence of 10 uM competitive nicotinic antagonist hexamethonium chloride relative to control; type: tissue-based
[6] = Toxicity in NMRI mouse; type: organism-based; settings: in vivo
[7] = target: Acetylcholinesterase (Electrophorus electricus) (UniProt O42275); assay: Inhibition of electric eel acetylcholinesterase using acetylcholine as substrate at 3 x 10^-4 M relative to control
Method in brief: (§2)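 Electric eel AChE; substrate 1 mM ACh. Inhibition taken as the lowered rate of ACh decomposition, measured by pH-stat titration. Six experiments per value, reported as means ± SD.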

[8] = (§3) Competitive antagonist activity at muscarinic acetylcholine receptor in guinea pig ileum assessed as inhibition of 1-(2-acetoxyethyl)pyridinium iodide-induced longitudinal muscle contraction administered 10 mins prior to 1-(2-acetoxyethyl)pyridinium iodide induction measured every 20 mins in presence of 10 uM competitive nicotinic antagonist hexamethonium chloride; type: tissue-based; settings: Cavia porcellus, read-out: pA2 (converted)
Method in brief: (§4)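 Ileal muscle in 10 μM hexamethonium chloride. Tissue conditioned with a single antagonist dose for 10 min before cumulative dose-response curves to the pyridinium agonist. Points are means of equipotent agonist concentrations giving standard responses, from 6–8 experiments.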

[9] = as §3, with “acetyl-beta-methylcholine-induced” for “1-(2-acetoxyethyl)pyridinium iodide-induced”, “acetyl-beta-methylcholine” for “1-(2-acetoxyethyl)pyridinium iodide”; type: tissue-based; settings: Cavia porcellus, read-out: pA2 (converted)
Method in brief: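 Ileal muscle was pretreated for 10 min with a single antagonist dose, then a cumulative acetyl-β-methylcholine concentration-response curve was run, with 10 μM hexamethonium chloride in the bath. Lachesine was the reference antagonist, run the same way. Rightward shift of the log concentration-response curves and any change in shape or maximum were assessed. Values are means ± SD.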

[10] = species on record: Cavia porcellus; assay: Agonist activity at muscarinic acetylcholine receptor in guinea pig ileum assessed as longitudinal muscle contraction at 3 x 10^-4 M in presence of 10 uM competitive nicotinic antagonist hexamethonium chloride relative to control; type: tissue-based
[11] = target: Acetylcholinesterase (Electrophorus electricus) (UniProt O42275); assay: Inhibition of electric eel acetylcholinesterase using acetylcholine as substrate at 10^-5 M relative to control; method in brief: as §2
[12] = target: Acetylcholinesterase (Electrophorus electricus) (UniProt O42275); assay: Inhibition of electric eel acetylcholinesterase using acetylcholine as substrate at 10^-3 M relative to control; method in brief: as §2
[13] = species on record: Cavia porcellus; assay: Agonist activity at muscarinic acetylcholine receptor in guinea pig ileum assessed as longitudinal muscle contraction at 10^-3 M in presence of 10 uM competitive nicotinic antagonist hexamethonium chloride relative to control; type: tissue-based
[14] = target: Acetylcholinesterase (Electrophorus electricus) (UniProt O42275); assay: Inhibition of electric eel acetylcholinesterase using acetylcholine as substrate at 3 x 10^-5 M relative to control; method in brief: as §2
[15] = species on record: Cavia porcellus; assay: Agonist activity at muscarinic acetylcholine receptor in guinea pig ileum assessed as longitudinal muscle contraction at 3 x 10^-5 M in presence of 10 uM competitive nicotinic antagonist hexamethonium chloride relative to control; type: tissue-based
[16] = tested on: Cavia porcellus; assay: as §3, with “Non-competitive” for “Competitive”, “contraction at 0.1 uM” for “contraction”; type: tissue-based; method in brief: as §4
[17] = species on record: Cavia porcellus; assay: Agonist activity at muscarinic acetylcholine receptor in guinea pig ileum assessed as longitudinal muscle contraction at 10^-4 in presence of 10 uM competitive nicotinic antagonist hexamethonium chloride relative to control; type: tissue-based
[18] = target: Acetylcholinesterase (Electrophorus electricus) (UniProt O42275); settings: 10^-6 M
[19] = species on record: Cavia porcellus; assay: Agonist activity at muscarinic acetylcholine receptor in guinea pig ileum assessed as longitudinal muscle contraction at 10^-6 M in presence of 10 uM competitive nicotinic antagonist hexamethonium chloride relative to control; type: tissue-based

Sequence of Acetylcholinesterase (Electrophorus electricus) (O42275 24-633 limits assumed): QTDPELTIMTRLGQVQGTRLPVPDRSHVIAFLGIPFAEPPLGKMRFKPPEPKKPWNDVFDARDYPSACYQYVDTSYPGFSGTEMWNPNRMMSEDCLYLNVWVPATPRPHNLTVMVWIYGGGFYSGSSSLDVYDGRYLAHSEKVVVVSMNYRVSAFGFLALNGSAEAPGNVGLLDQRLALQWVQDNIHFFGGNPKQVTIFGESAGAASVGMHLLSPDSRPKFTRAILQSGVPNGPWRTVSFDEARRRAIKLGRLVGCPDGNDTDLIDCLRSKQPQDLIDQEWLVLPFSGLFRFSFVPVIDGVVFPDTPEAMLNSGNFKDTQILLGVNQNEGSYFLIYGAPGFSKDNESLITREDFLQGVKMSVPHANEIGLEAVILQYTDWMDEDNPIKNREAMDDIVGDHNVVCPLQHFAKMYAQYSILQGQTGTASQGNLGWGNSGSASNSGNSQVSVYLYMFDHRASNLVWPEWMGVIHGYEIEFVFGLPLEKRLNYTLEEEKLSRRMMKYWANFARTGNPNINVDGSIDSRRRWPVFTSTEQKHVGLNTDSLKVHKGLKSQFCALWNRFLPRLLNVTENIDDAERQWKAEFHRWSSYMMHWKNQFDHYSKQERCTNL

CC(=O)OC(C)C[N+](C)(C)C (configuration not stated)
Activity [1]: Active | Activity [2]: Active | pD2 [3]: 7.02 | Activity [4]: Active

CC(=O)OCC[n+]1ccc(C(C)(C)C)cc1.[Br-]
%max [5]: 0% | LD50 [6]: 2000 µmol/kg | inhibition [7]: 66.2% | Kb [8]: 30.2 µM | Kb [9]: 37.2 µM | %max [10]: 0% | inhibition [11]: 32.3%

CC(=O)OCC[n+]1ccc(C)cc1.[Br-]
inhibition [12]: 77.4% | %max [13]: 0% | inhibition [14]: 42.5% | LD50 [6]: 2000 µmol/kg | %max [15]: 0% | Kb [9]: 372 µM

CC[N+](C)(C)CCOC(=O)C(O)(c1ccccc1)c1ccccc1 [LACHESINE CHLORIDE]
inhibition [16]: Active | Kb [8]: 0.00219 µM | Kb [9]: 0.0024 µM

CC(=O)OCC[n+]1ccccc1
Activity [1]: Active | %max [17]: 89% | Activity [2]: Active | inhibition [18]: 23.9% | %max [19]: 0% | pD2 [3]: 4.62 | Activity [4]: Active
